The source of these data is ChEMBL document CHEMBL2321682, “Synthesis and Anti-inflammatory Evaluation of Novel Benzimidazole and Imidazopyridine Derivatives” (ACS Med Chem Lett, 2013).

pIC50: −log10 of the molar value.

The subject of series [1] is RAW264.7. Kind of series: Inhibition of LPS-induced TNF-alpha secretion in mouse RAW264.7 cells at 10 uM pretreated for 2 hrs prior to LPS addition measured after 22 hrs by ELISA. In kind it is functional. The gist of the method: (§1)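 RAW 264.7 macrophages seeded at 4.0 × 10^5/plate overnight (37 °C, 5% CO2), pretreated 2 h with 10 μM compound (omeprazole as comparator), then LPS 0.5 μg/mL for 22 h. TNF-α and IL-6 in medium measured by ELISA, normalized to total cellular protein.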
In general terms: ELISA stands for enzyme-linked immunosorbent assay.

Series [2] relates to RAW264.7. Kind of series: Inhibition of LPS-induced TNF-alpha secretion in mouse RAW264.7 cells pretreated for 2 hrs prior to LPS addition measured after 22 hrs by ELISA. In kind it is functional, cell-based. The gist of the method: (§2)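 Dose–response for IC50. RAW264.7 cells were seeded at 1.2 × 10^6/plate overnight at 37 °C, 5% CO2. They were pretreated 2 h with 1.0, 5.0 or 10 μM compound, then given LPS 0.5 μg/mL for 22 h. Medium TNF-α or IL-6 was quantified by ELISA and normalized to total protein.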

Series [3] concerns RAW264.7. Description: Inhibition of LPS-induced IL-6 secretion in mouse RAW264.7 cells pretreated for 2 hrs prior to LPS addition measured after 22 hrs by ELISA. In kind it is functional, cell-based. The gist of the method:
as §2

Series [4] relates to RAW264.7. Kind of series: Inhibition of LPS-induced IL-6 secretion in mouse RAW264.7 cells at 10 uM pretreated for 2 hrs prior to LPS addition measured after 22 hrs by ELISA. In kind it is functional. The gist of the method:
as §1

The nature of series [5]: Cytotoxicity against human HL7702 cells assessed as inhibition of cell viability at 20 uM after 24 to 72 hrs by MTT assay. In kind it is cell-based. The conditions noted are these: l02, 20 µM. Put shortly: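 Human normal liver HL-7702 cells exposed to 20 μM compound for 24, 48 and 72 h; viability read by MTT.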
Series [6] deals with Mus musculus. Kind of series: Antiinflammatory activity against LPS-induced C57BL/6 mouse sepsis model assessed as increase in survival rate at 15 mg/kg, iv administered 15 mins after LPS injection measured for 7 days. In kind it is functional. Put shortly: (§3)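 Mice received LPS 20 mg/kg iv. Test agent was given iv as its HCl salt at 15 mg/kg, either 15 min after LPS (line 1, therapeutic) or 15 min before LPS (line 2, preventive). Survival and body weight were recorded daily for 7 days. Data pool two experiments, n = 12 per group, compared with the LPS-alone group.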

The subject of series [7] is Mus musculus. Description: Antiinflammatory activity against LPS-induced C57BL/6 mouse sepsis model assessed as increase in survival rate at 15 mg/kg, iv administered 15 mins prior to LPS injection measured for 7 days. In kind it is functional. Put shortly: as §3

Broadly, the inhibition is the relative decrease from the control value, in per cent. As to `CCCn1c(-c2cn(C)c3ccccc23)nc2ccc(N3CCN(C)CC3)nc21`, the inhibition at 10 µM in series [1] stood at 50%.
`CN1CCN(c2ccc3nc(-c4c[nH]c5ccccc45)[nH]c3n2)CC1`: the inhibition at 10 µM in series [1] stood at 50%.
On to `COc1ccccc1-c1nc2ccc(N3CCN(C)CC3)nc2[nH]1`, for which, in series [1], the inhibition at 10 µM stood at 50%.
The term pIC50 denotes the negative decadic logarithm of the IC50, by convention in mol/L. Consider `CCCn1c(-c2ccc(C)s2)nc2ccc(N3CCN(C)CC3)nc21`, for which the pIC50 in series [2] was 5.14; in series [3] it was 5.55. The inhibition result in series [2] and in series [3] was “Dose-dependent effect” each time. Moreover, the inhibition at 10 µM in series [1] was 50%; in series [4], over 50%.
`CCN(CC)CCn1c(-c2ccccc2OC)nc2cc(Cl)ccc21`: in series [1], the inhibition at 10 µM stood at 50%.
Regarding `CCCn1c(-c2c[nH]c3ncccc23)nc2ccc(N3CCN(C)CC3)nc21` [listing 1 of 2 here], the pIC50 was 5.32 in series [2] and 5.79 in series [3]. Besides, the Activity result in series [5] is “Non-toxic”. For the same compound, the inhibition at 10 µM in series [1] was 50%; in series [4], over 50%.
On to `CCCn1c(-c2c[nH]c3ncccc23)nc2ccc(N3CCN(C)CC3)nc21.Cl`, for which the Activity in series [6] and in series [7] was 50% in each case.
As to `CCCn1c(-c2c[nH]c3ccccc23)nc2ccc(N3CCN(C)CC3)nc21`, the results for the pIC50 in series [2] and in series [3] were 4.85 and 5.37, respectively. Besides, the inhibition entry in series [2] and in series [3] was “Dose-dependent effect” throughout. The inhibition at 10 µM in series [1] is 64.8%; in series [4], 81.4%.
Turning to `CCCn1c(-c2cn(C)c3ccccc23)nc2ccc(N3CCOCC3)nc21`, the inhibition at 10 µM in series [1] was 50%.
Take `CCCn1c(-c2ccccc2OC)nc2ccc(N3CCN(C)CC3)nc21`: in series [1], the inhibition at 10 µM was found to be 50%.
`CCCn1c(-c2ccc(C)s2)nc2ccc(N3CCOCC3)nc21`: in series [1], the inhibition at 10 µM was determined as 50%.
Turning to `CCCn1c(-c2c[nH]c3ccc(Br)cc23)nc2ccc(N3CCN(C)CC3)nc21`, the pIC50 in series [2] was 5.70; in series [3], 5.92. Further, the inhibition entry in series [2] and in series [3] was “Dose-dependent effect” each time. Also, the Activity entry in series [5] is listed as “Toxic”. Further, the values for the inhibition at 10 µM in series [1] and in series [4] were 50% and over 50%, respectively.
Consider `CCCn1c(-c2c[nH]c3ncccc23)nc2ccc(N3CCN(C)CC3)nc21` [listing 2 of 2 here], for which the inhibition result in series [2] and in series [3] was “Dose-dependent effect” in each case.
Take `CCCn1c(-c2ccc(OCCCN(C)C)cc2)nc2ccc(N3CCN(C)CC3)nc21`: the pIC50 in series [2] is 4.91; in series [3], 5.48. Also, the inhibition result in series [2] and in series [3] was “Dose-dependent effect” in each case. Moreover, the Activity result in series [5] was “Non-toxic”. Besides, the inhibition at 10 µM in series [1] was 50%; in series [4], over 50%.
For the compound `Cc1ccc(-c2nc3ccc(N4CCN(C)CC4)nc3[nH]2)s1`, in series [1], the inhibition at 10 µM came to 50%.
For the compound `CCCn1c(-c2ccccc2Br)nc2ccc(N3CCN(C)CC3)nc21`, in series [1], the inhibition at 10 µM is 50%.
Regarding `CCCn1c(-c2ccccc2F)nc2ccc(N3CCN(C)CC3)nc21`, the inhibition at 10 µM in series [1] stood at 50%.
